The values that follow come from ChEMBL document CHEMBL1128367, “Synthesis of 4"-deoxy motilides: identification of a potent and orally active prokinetic drug candidate” (J Med Chem, 1995).

For orientation: bioavailability means dose-corrected exposure relative to a reference, in per cent. Higher therefore signals much systemic uptake. For orientation: half-life means the time needed for the level to fall by half in the phase considered. Low readings indicate fast loss, high ones slow loss.

Molecules are shown by their SMILES. A value given as a limit tells only on which side of the number the result lay.

Data set [1] is filed under the species Oryctolagus cuniculus. In words: The compound was tested in vitro for prokinetic activity as smooth muscle contractility in isolated rabbit duodenum. It is filed as functional, Muscle tissue.
The nature of data set [2]: Activity relative to erythromycin A.
A short description of data set [3]: Oral bioavailability in dog. Format: ADME, organism-based, Canis lupus familiaris. To be noted: in vivo. Put shortly:
(§1)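 Groups of fasted male/female beagle dogs received the lactobionate salt as a 2 mg/mL solution, at 0.5 mg/kg iv or 1 mg/kg po. Blood was sampled at set times over 12 h. Parent drug was extracted from alkalized plasma with EtOAc:hexane (1:1) and measured by reverse-phase HPLC (pH 6.9 phosphate mobile phase) with oxidative electrochemical detection. The assay was linear over 0-500 ng/mL, with LOQ ~7 ng/mL.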

The nature of data set [4]: Half life period after oral administration in the dog. As to conditions: in vivo. Format: ADME, organism-based, Canis lupus familiaris. Put shortly:
as §1

`CC[C@H]1OC(=O)[C@H](C)[C@@H](O[C@H]2C[C@@](C)(OC)C[C@H](C)O2)[C@H](C)[C@@H](O[C@@H]2O[C@H](C)C[C@H](NC)[C@H]2O)[C@@]2(C)CC(C)=C(O2)[C@H](C)[C@@H](O)[C@]1(C)O`: the pED50 in data set [1] was 9.74. In addition, the Relative activity in data set [2] was found to be 3.89.
In turn, `CC[C@H]1OC(=O)[C@H](C)[C@@H](O[C@H]2C[C@@](C)(OC)[C@@H](O)[C@H](C)O2)[C@H](C)[C@@H](O[C@@H]2O[C@H](C)C[C@H](N(C)C)[C@H]2O)[C@@]2(C)CC(C)=C(O2)[C@H](C)[C@@H](O)[C@H]1C` yielded a pED50 in data set [1] of 8.68. In addition, the Relative activity in data set [2] is 2.83.
Compound `CC[C@H]1OC(=O)[C@H](C)[C@@H](O[C@H]2C[C@@](C)(OC)C[C@H](C)O2)[C@H](C)[C@@H](O[C@@H]2O[C@H](C)C[C@H](N(C)C)[C@H]2O)[C@@]2(C)CC(C)=C(O2)[C@H](C)[C@@H](O)[C@H]1C` registered a pED50 in data set [1] of 11.26. Moreover, the Relative activity in data set [2] turned out to be 5.41.
`CC[C@H]1OC(=O)[C@H](C)[C@@H](O[C@H]2C[C@@](C)(OC)C[C@H](C)O2)[C@H](C)[C@@H](O[C@@H]2O[C@H](C)C[C@H](N(C)CC)[C@H]2O)[C@@]2(C)CC(C)=C(O2)[C@H](C)[C@@H](O)[C@H]1C` [ALEMCINAL] showed a bioavailability in data set [3] of 39%. The compound also showed a half-life in data set [4] of 5.5 h. Also, the pED50 in data set [1] is recorded as greater than 12. In data set [2], this compound yielded a Relative activity greater than 6.15.
With `CC[C@H]1OC(=O)[C@H](C)[C@@H](O[C@H]2C[C@@](C)(OC)C[C@H](C)O2)[C@H](C)[C@@H](O[C@@H]2O[C@H](C)C[C@H](N(C)C)[C@H]2O)[C@@]2(C)CC(C)=C(O2)[C@H](C)[C@@H](O)[C@]1(C)O`, the pED50 in data set [1] amounted to 8.41. The compound further had a Relative activity in data set [2] of 2.56.
Compound `CC[C@H]1OC(=O)[C@H](C)[C@@H](O[C@H]2C[C@@](C)(OC)C[C@H](C)O2)[C@H](C)[C@@H](O[C@@H]2O[C@H](C)C[C@H](NC)[C@H]2O)[C@@]2(C)CC(C)=C(O2)[C@H](C)[C@@H](O)[C@H]1C` registered a bioavailability in data set [3] of 23.8%. In data set [4], this compound had a half-life of 2 h. Further, in data set [1], the pED50 was greater than 12. The compound also yielded a Relative activity in data set [2] greater than 6.15.
Take `CC[C@H]1OC(=O)[C@H](C)[C@@H](O[C@H]2C[C@@](C)(OC)C[C@H](C)O2)[C@H](C)[C@@H](O[C@@H]2O[C@H](C)C[C@H](N(C)CC)[C@H]2O)[C@@]2(C)CC(C)=C(O2)[C@H](C)[C@@H](O)[C@]1(C)O`: the bioavailability in data set [3] came to 2.7%. This compound gave a half-life in data set [4] of 2.6 h. In data set [1], this compound displayed a pED50 of 11.15. Further, in data set [2], the Relative activity came out at 5.3.
For the compound `CC[C@H]1OC(=O)[C@H](C)[C@@H](O[C@H]2C[C@@](C)(OC)[C@@H](O)[C@H](C)O2)[C@H](C)[C@@H](O[C@@H]2O[C@H](C)C[C@H](NC)[C@H]2O)[C@@]2(C)CC(C)=C(O2)[C@H](C)[C@@H](O)[C@]1(C)O`, the pED50 in data set [1] was found to be 7.1. In data set [2], this compound gave a Relative activity of 1.3.
For `CC[C@H]1OC(=O)[C@H](C)[C@@H](O[C@H]2C[C@@](C)(OC)[C@@H](O)[C@H](C)O2)[C@H](C)[C@@H](O[C@@H]2O[C@H](C)C[C@H](N(C)C)[C@H]2O)[C@](C)(O)C[C@@H](C)C(=O)[C@H](C)[C@@H](O)[C@]1(C)O` [ERYTHROMYCIN], the pED50 in data set [1] was determined as 5.85.
In data set [1], `CC[C@H]1OC(=O)[C@H](C)[C@@H](O[C@H]2C[C@@](C)(OC)[C@@H](O)[C@H](C)O2)[C@H](C)[C@@H](O[C@@H]2O[C@H](C)C[C@H](N(C)C)[C@H]2O)[C@@]2(C)CC(C)=C(O2)[C@H](C)[C@@H](O)[C@]1(C)O` had a pED50 of 8.4. In addition, the Relative activity in data set [2] was 2.55.
The compound `CC[C@H]1OC(=O)[C@H](C)[C@@H](O[C@H]2C[C@@](C)(OC)[C@@H](O)[C@H](C)O2)[C@H](C)[C@@H](O[C@@H]2O[C@H](C)C[C@H](N(C)CC)[C@H]2O)[C@@]2(C)CC(C)=C(O2)[C@H](C)[C@@H](O)[C@]1(C)O` yielded a bioavailability in data set [3] of 1.4%. The compound also had a half-life in data set [4] of 2.4 h. Also, the pED50 in data set [1] is on record as 8.45. This compound also came in with a Relative activity in data set [2] of 2.6.
